# Experimental data: ChEMBL document CHEMBL4414574, “Structure-Based Discovery and Development of a Series of Potent and Selective Bromodomain and Extra-Terminal Protein Inhibitors” (J Med Chem, 2019)
# Activity calls are given as the source filed them. No cut-off for these calls is given here.
# Assays:
# [1] = Half life in ICR mouse at 10 mg/kg, po administered via gavage measured after 0.25 to 24 hrs by UPLC/MS analysis; format: ADME, organism-based; settings: in vivo
# Procedure, shortened: (§1)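 Male ICR mice dosed orally in 1% DMSO/0.5% HPMC vehicle; plasma or brain drug levels used to derive Tmax, Cmax, AUC0-t, AUC0-inf and T1/2.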
# [2] = Half life in human liver microsomes at 1 uM preincubated for 5 mins followed by NADPH addition and measured after 5 to 30 mins by LC/MS/MS analysis; format: ADME, Microsome
# [3] = Intrinsic clearance in human liver microsomes at 1 uM preincubated for 5 mins followed by NADPH addition and measured after 5 to 30 mins by LC/MS/MS analysis; format: ADME, Microsome; settings: read-out: CLH
# Procedure, shortened: (§2)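 Liver microsomes (0.5 mg/mL) preincubated 5 min at 37 °C with 1 μM compound in 0.1 M phosphate buffer pH 7.4 containing 1 mM EDTA and 5 mM MgCl2; started with 1 mM NADPH; sampled at 0, 5, 10 and 30 min; quenched with cold acetonitrile; parent remaining quantified by LC/MS/MS.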
# Cytochrome P450 3A4 = Cytochrome P450 3A4 (Homo sapiens, UniProt P08684); assay: Time-dependent inhibition of CYP3A4 in human liver microsomes at 10 uM using midazolam or testosterone as substrate preincubated up to 30 mins followed by NADPH generating system addition and measured after 10 mins; format: ADME
# Cytochrome P450 3A4, sequence (P08684 whole entry): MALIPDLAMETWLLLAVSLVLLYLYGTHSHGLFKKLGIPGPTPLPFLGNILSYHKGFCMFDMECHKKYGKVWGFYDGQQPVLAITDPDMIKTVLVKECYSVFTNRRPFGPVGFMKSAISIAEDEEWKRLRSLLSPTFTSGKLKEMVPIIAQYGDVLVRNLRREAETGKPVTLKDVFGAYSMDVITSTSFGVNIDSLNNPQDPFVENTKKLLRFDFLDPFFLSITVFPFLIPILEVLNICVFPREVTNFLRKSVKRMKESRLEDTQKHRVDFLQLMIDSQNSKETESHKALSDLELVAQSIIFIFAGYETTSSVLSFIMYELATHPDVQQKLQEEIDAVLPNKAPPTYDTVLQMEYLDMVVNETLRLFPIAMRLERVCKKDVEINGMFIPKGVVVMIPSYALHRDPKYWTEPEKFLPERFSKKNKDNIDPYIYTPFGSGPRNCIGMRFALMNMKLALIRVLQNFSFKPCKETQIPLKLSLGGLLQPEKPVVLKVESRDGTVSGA
# Procedure, shortened: (§3)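 Human liver microsomes 0.2 mg/mL, 100 mM phosphate pH 7.4, 10 μM test compound, preincubated 0, 5, 10 and 30 min at 37 °C; then NADPH plus probe cocktail (5 μM midazolam, 50 μM testosterone, 5 μM dextromethorphan, 10 μM diclofenac, 50 μM phenacetin, 50 μM S-(+)-mephenytoin) added; 10 min reaction; kobs in units of 10^-4/min.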
# CYP1A2 = CYP1A2 (Homo sapiens, UniProt P05177); assay: Reversible inhibition of CYP1A2 in human liver microsomes at 10 uM using phenacetin as substrate preincubated for 5 mins followed by NADPH generating system addition and measured after 20 mins relative to control; format: ADME; settings: probe phenacetin
# Procedure, shortened: (§4)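 Human liver microsomes 0.2 mg/mL, 100 mM phosphate pH 7.4, 10 μM test compound, probe cocktail (10 μM midazolam, 100 μM testosterone, 10 μM dextromethorphan, 20 μM diclofenac, 100 μM phenacetin, 100 μM mephenytoin); organic solvent <1%; 5 min preincubation at 37 °C, started with NADPH-generating system, 20 min reaction; metabolite formation expressed relative to PBS control.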
# [4] = Half life in mouse liver microsomes at 1 uM preincubated for 5 mins followed by NADPH addition and measured after 5 to 30 mins by LC/MS/MS analysis; format: ADME, Microsome; settings: mouse liver microsomes
# [5] = Tmax in ICR mouse at 10 mg/kg, po administered via gavage measured after 0.25 to 24 hrs by UPLC/MS analysis; format: ADME, organism-based; settings: in vivo
# Procedure, shortened: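 Male ICR mice dosed orally (3, 10 or 100 mg/kg, per line) in 1% DMSO/0.5% HPMC vehicle; plasma drug levels measured.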
# [6] = AUC (0 to infinity) in ICR mouse at 10 mg/kg, po administered via gavage measured after 0.25 to 24 hrs by UPLC/MS analysis; format: ADME, organism-based; set-up: dose 10 mg/kg, route oral, time infinity; settings: in vivo
# Procedure, shortened: (§5)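 Male ICR mice were dosed orally in 1% DMSO/0.5% HPMC vehicle. Plasma (and brain, where stated) concentrations gave Tmax, Cmax, T1/2, AUC0-t and AUC0-inf.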
# CYP2C19 = CYP2C19 (Homo sapiens, UniProt P33261); assay: Reversible inhibition of CYP2C19 in human liver microsomes at 10 uM using mephenytoin as substrate preincubated for 5 mins followed by NADPH generating system addition and measured after 20 mins relative to control; format: ADME; settings: probe mephenytoin; procedure, shortened: as §4
# CYP2C19, sequence (P33261 whole entry): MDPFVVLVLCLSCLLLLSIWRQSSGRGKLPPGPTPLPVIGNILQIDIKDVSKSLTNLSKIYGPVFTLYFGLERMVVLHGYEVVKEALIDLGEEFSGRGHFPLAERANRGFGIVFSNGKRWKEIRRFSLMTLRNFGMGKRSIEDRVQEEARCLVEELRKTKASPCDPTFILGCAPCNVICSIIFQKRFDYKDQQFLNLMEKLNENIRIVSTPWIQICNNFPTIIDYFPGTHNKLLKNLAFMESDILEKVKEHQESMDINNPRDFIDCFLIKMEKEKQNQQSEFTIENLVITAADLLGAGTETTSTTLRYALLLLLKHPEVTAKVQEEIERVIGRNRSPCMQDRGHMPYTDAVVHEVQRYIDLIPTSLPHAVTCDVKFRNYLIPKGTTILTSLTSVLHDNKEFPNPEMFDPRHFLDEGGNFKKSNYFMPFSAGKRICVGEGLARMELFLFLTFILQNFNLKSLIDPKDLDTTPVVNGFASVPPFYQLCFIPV
# MM1.S = assay: Antiproliferative activity against human MM1S cells after 72 hrs by CCK8 or SRB assay; format: functional, cell-based
# Procedure, shortened: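 IC50 against MM.1S cell proliferation was taken as the mean of three independent experiments, each run in triplicate, reported with SEM.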
# Cytochrome P450 2C19 = Cytochrome P450 2C19 (Homo sapiens, UniProt P33261); assay: Time-dependent inhibition of CYP2C19 in human liver microsomes at 10 uM using mephenytoin as substrate preincubated up to 30 mins followed by NADPH generating system addition and measured after 10 mins; format: ADME; procedure, shortened: as §3
# Cytochrome P450 2C19, sequence (P33261 whole entry): as above
# [7] = AUC (0 to t) in ICR mouse at 10 mg/kg, po administered via gavage measured after 0.25 to 24 hrs by UPLC/MS analysis; format: ADME, organism-based; set-up: time 0.25-24 hr, dose 10 mg/kg, route oral; settings: in vivo; procedure, shortened: as §5
# CYP2C9 = CYP2C9 (Homo sapiens, UniProt P11712); assay: Reversible inhibition of CYP2C9 in human liver microsomes at 10 uM using diclofenac as substrate preincubated for 5 mins followed by NADPH generating system addition and measured after 20 mins relative to control; format: ADME; settings: probe diclofenac; procedure, shortened: as §4
# CYP2C9, sequence (P11712 whole entry): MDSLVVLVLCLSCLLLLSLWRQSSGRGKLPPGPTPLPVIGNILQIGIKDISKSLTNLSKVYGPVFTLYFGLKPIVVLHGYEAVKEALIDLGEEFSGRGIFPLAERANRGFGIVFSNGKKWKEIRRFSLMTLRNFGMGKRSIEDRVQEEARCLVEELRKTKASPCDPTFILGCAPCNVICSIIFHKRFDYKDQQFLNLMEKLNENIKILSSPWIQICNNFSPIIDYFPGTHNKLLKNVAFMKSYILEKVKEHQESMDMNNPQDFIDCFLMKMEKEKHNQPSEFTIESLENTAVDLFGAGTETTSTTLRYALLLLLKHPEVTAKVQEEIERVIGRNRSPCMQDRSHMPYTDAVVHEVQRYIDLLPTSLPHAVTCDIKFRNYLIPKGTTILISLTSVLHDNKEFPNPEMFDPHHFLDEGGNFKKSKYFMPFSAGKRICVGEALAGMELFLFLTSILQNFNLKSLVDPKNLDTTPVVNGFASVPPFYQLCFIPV
# Cytochrome P450 2D6 = Cytochrome P450 2D6 (Homo sapiens, UniProt P10635); assay: Time-dependent inhibition of CYP2D6 in human liver microsomes at 10 uM using dextromethorphan as substrate preincubated up to 30 mins followed by NADPH generating system addition and measured after 10 mins; format: ADME; procedure, shortened: as §3
# Cytochrome P450 2D6, sequence (P10635 whole entry): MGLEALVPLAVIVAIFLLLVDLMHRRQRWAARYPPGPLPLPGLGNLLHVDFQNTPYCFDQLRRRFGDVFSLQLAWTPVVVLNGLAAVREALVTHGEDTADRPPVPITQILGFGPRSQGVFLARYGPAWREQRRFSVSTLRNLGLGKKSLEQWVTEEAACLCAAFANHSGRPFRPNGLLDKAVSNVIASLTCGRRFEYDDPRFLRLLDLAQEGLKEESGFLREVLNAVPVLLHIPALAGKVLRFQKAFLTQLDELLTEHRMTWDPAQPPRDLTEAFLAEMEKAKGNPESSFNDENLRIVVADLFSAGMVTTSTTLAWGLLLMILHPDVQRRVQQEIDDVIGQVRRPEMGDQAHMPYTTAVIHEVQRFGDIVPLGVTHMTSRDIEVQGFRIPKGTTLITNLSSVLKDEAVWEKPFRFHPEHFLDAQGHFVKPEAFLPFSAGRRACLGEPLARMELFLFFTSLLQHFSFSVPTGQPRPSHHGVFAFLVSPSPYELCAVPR
# [8] = target: T1, Bromodomain-containing protein 4 (Homo sapiens, UniProt O60885); assay: Displacement of 5-FITC labelled (+)-JQ1 from His6-tagged human BRD4 bromodomain 1 expressed in Escherichia coli BL21(DE3) )-codon plus-RIL cells incubated for 4 hrs in dark condition by fluorescence anisotropy binding assay
# CYP3A4 = CYP3A4 (Homo sapiens, UniProt P08684); assay: Reversible inhibition of CYP3A4 in human liver microsomes at 10 uM using midazolam or testosterone as substrate preincubated for 5 mins followed by NADPH addition and measured after 20 mins relative to control; format: ADME; settings: probe midazolam or testosterone; procedure, shortened: as §4
# CYP3A4, sequence (P08684 whole entry): as the sequence (P08684 whole entry) above
# [9] = Intrinsic clearance in mouse liver microsomes at 1 uM preincubated for 5 mins followed by NADPH addition and measured after 5 to 30 mins by LC/MS/MS analysis; format: ADME, Microsome; settings: read-out: CLH; procedure, shortened: as §2
# Cytochrome P450 2C9 = Cytochrome P450 2C9 (Homo sapiens, UniProt P11712); assay: Time-dependent inhibition of CYP2C9 in human liver microsomes at 10 uM using diclofenac as substrate preincubated up to 30 mins followed by NADPH generating system addition and measured after 10 mins; format: ADME; procedure, shortened: as §3
# Cytochrome P450 2C9, sequence (P11712 whole entry): as the sequence (P11712 whole entry) above
# Cytochrome P450 1A2 = target: T2, Cytochrome P450 1A2 (Homo sapiens, UniProt P05177); assay: Time-dependent inhibition of CYP1A2 in human liver microsomes at 10 uM using phenacetin as substrate preincubated up to 30 mins followed by NADPH generating system addition and measured after 10 mins; format: ADME; procedure, shortened: as §3
# T2 sequence (P05177 whole entry): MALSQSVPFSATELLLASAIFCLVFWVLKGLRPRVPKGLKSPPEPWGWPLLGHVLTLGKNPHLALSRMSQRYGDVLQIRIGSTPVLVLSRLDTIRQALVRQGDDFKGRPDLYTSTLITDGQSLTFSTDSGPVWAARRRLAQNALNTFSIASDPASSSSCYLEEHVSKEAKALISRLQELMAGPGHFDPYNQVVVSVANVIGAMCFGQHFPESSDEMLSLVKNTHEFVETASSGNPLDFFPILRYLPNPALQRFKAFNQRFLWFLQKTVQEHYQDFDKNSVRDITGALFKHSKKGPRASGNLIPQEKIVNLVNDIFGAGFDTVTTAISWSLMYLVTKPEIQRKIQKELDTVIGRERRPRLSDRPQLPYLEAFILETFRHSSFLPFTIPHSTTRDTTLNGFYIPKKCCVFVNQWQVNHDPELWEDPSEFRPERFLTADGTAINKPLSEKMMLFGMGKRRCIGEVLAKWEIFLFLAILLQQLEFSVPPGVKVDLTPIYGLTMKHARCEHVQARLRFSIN
# [10] = Cmax in ICR mouse at 10 mg/kg, po administered via gavage measured after 0.25 to 24 hrs by UPLC/MS analysis; format: ADME, organism-based; set-up: dose 10 mg/kg, route oral; settings: in vivo; procedure, shortened: as §1
# [11] = target: Bromodomain-containing protein 2 (Homo sapiens) (UniProt P25440); assay: Inhibition of BRD2 bromodomain 1 (unknown origin)
# Bromodomain-containing protein 2 (Homo sapiens), sequence (P25440 whole entry, looked up): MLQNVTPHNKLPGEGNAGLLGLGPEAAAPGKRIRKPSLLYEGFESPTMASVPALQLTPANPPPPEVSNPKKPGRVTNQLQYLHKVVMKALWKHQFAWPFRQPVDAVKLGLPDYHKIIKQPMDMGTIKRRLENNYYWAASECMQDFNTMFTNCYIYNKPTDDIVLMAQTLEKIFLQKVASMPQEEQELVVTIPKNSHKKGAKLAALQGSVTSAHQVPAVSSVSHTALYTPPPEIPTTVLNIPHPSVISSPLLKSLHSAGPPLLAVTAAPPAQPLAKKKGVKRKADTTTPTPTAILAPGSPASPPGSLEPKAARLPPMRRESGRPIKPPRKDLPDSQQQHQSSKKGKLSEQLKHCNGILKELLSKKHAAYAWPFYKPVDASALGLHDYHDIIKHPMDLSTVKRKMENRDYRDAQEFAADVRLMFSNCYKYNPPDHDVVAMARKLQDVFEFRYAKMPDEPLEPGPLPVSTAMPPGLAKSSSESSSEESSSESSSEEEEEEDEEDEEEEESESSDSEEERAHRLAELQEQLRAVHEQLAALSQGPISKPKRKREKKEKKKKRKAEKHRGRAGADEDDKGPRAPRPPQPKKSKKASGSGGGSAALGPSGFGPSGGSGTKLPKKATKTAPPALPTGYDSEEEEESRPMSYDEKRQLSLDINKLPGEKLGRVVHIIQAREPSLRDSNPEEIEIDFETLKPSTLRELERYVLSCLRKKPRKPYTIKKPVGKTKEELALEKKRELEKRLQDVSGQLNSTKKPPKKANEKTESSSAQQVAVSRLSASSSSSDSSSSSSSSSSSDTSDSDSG
# [12] = target: T1, Bromodomain-containing protein 4; assay: Inhibition of BRD4 bromodomain 2 (unknown origin)
# [13] = target: T1, Bromodomain-containing protein 4; assay: Inhibition of BRD4 bromodomain 1 (unknown origin)
# Procedure, shortened: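 BRD4 BD1 (His6-tagged, E. coli BL21(DE3)-expressed, Ni-NTA purified) at 10 nM with 5 nM FITC-labelled (+)-JQ1 tracer; 50 mM HEPES pH 7.4, 150 mM NaCl, 0.5 mM CHAPS, DMSO 2‰ final; graded inhibitor; 4 h dark equilibration at room temperature; fluorescence anisotropy read (ex 485/em 530 nm). IC50 from two independent experiments in duplicate, mean ± SEM.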
# CYP2D6 = CYP2D6 (Homo sapiens, UniProt P10635); assay: Reversible inhibition of CYP2D6 in human liver microsomes at 10 uM using dextromethorphan as substrate preincubated for 5 mins followed by NADPH generating system addition and measured after 20 mins relative to control; format: ADME; settings: probe dextromethorphan; procedure, shortened: as §4
# CYP2D6, sequence (P10635 whole entry): as the sequence (P10635 whole entry) above
# [14] = target: Bromodomain-containing protein 2 (Homo sapiens) (UniProt P25440); assay: Inhibition of BRD2 bromodomain 2 (unknown origin)
# Procedure, shortened: (§6)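 Bromodomain binding panel (32 bromodomains) screened at 1 μM; primary binding read-out reported as percent of control, lower values meaning stronger binding.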
# [15] = target: Histone acetyltransferase p300 (Homo sapiens) (UniProt Q09472); assay: Inhibition of EP300 (unknown origin) at 1 uM; procedure, shortened: as §6
# [16] = Metabolic stability in human liver microsomes at 1 uM preincubated for 5 mins followed by NADPH addition and measured after 5 to 30 mins by LC/MS/MS analysis; format: ADME, Microsome; procedure, shortened: as §2
# [17] = Metabolic stability in mouse liver microsomes at 1 uM preincubated for 5 mins followed by NADPH addition and measured after 5 to 30 mins by LC/MS/MS analysis; format: ADME, Microsome; procedure, shortened: as §2
SMILES,half-life [1] [min],half-life at 1 µM [2] [min],microsomal CLint at 1 µM [3] [µL/min/mg],TDI (Cytochrome P450 3A4),half-life at 1 µM [4] [min],Tmax [5] [min],AUC(0-inf) [6] [ng·h/mL],"inhibition at 20 min, 10 µM (CYP2C19) [%]",IC50 (MM1.S) [nM],TDI (Cytochrome P450 2C19),AUC(0-t) [7] [ng·h/mL],"inhibition at 20 min, 10 µM (CYP2C9) [%]",TDI (Cytochrome P450 2D6),IC50 [8] [nM],"inhibition at 20 min, 10 µM (CYP3A4) [%]",microsomal CLint at 1 µM [9] [µL/min/mg],TDI (Cytochrome P450 2C9),TDI (Cytochrome P450 1A2),Cmax [10] [ng/mL],inhibition activity call (active/inactive) [11],other results
Cc1ccc(-n2nc(C(=O)N3CCN(C)CC3)nc2-c2ccc3c(c2)N(C2CC2)C(C)C(=O)N3C)cc1 (centres undefined),102,62,22,19 ×10⁻⁴ /min,107,18,2760,17,8,Not Active,2740,6,14 ×10⁻⁴ /min,9.4,12,13,19 ×10⁻⁴ /min,41 ×10⁻⁴ /min,1230,–,"inhibition at 20 min, 10 µM (CYP1A2): 2%"
Cc1ccc(-n2nc(C(=O)N3CCN(C)CC3)nc2-c2ccc3c(c2)N(C2CCCC2)[C@H](C)C(=O)N3C)cc1,36,23,61,55 ×10⁻⁴ /min,41,18,58100,19,26.1,141 ×10⁻⁴ /min,58100,30,Not Active,5.4,31,34,74 ×10⁻⁴ /min,51 ×10⁻⁴ /min,42900,Active,"inhibition [12]: Active; inhibition [13]: Active; inhibition at 20 min, 10 µM (CYP2D6): 3%; inhibition [14]: Active; inhibition [15]: inactive"
Cc1ccc(-n2cnnc2-c2ccc3c(c2)N(C2CC2)C(C)C(=O)N3C)cc1 (centres undefined),90,–,–,Not Active,–,18,164,–,6.7,Not Active,161,–,Not Active,8.6,–,–,Not Active,Not Active,163,–,Stability [16]: Stable; Stability [17]: Stable
Cc1ccc(-n2c(C)nnc2-c2ccc3c(c2)N(C2CCCC2)[C@H](C)C(=O)N3C)cc1,–,–,–,Not Active,–,–,–,–,3.9,Not Active,–,> 50,Not Active,5.2,–,–,Not Active,Not Active,–,Active,Stability [16]: Stable; Stability [17]: Stable; inhibition [12]: Active; inhibition [13]: Active; inhibition [14]: Active; inhibition [15]: inactive
